ChEMBL document CHEMBL1158614, “Synthesis and biological evaluation of azobicyclo[3.3.0] octane derivatives as dipeptidyl peptidase 4 inhibitors for the treatment of type 2 diabetes” (Bioorg Med Chem Lett, 2010)
pIC50: −log10 of the molar value.

Columns and labels:
Dipeptidyl peptidase 4 = Dipeptidyl peptidase 4 (Homo sapiens, UniProt P27487)
Mus musculus [1] = experiment: Antidiabetic activity in ICR mouse assessed as reduction in glucose AUC (0 to 120) at 10 mg/kg, po pretreated 30 mins before glucose challenge measured after 120 mins by oral glucose tolerance test relative to control; assay type: functional, organism-based; parameters: dose 10 mg/kg
Outline: (§1)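 Lean ICR mice were dosed orally at 1, 3 or 10 mg/kg 0.5 h before an oral glucose challenge. Blood glucose was followed over 0–120 min, and glucose AUC0–120 min was expressed as percent change versus vehicle control. Data are mean ± SEM, n = 5 per group; P versus control.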

Mus musculus [2] = experiment: Antidiabetic activity in ICR mouse assessed as reduction in glucose AUC (0 to 120) at 1 mg/kg, po pretreated 30 mins before glucose challenge measured after 120 mins by oral glucose tolerance test relative to control; assay type: functional, organism-based; parameters: dose 1 mg/kg
Outline: as §1

Mus musculus [3] = experiment: Antidiabetic activity in ICR mouse assessed as reduction in glucose AUC (0 to 120) at 3 mg/kg, po pretreated 30 mins before glucose challenge measured after 120 mins by oral glucose tolerance test relative to control; assay type: functional, organism-based; parameters: dose 3 mg/kg
Outline: as §1

Cynomolgus monkey [4] = experiment: animal or person; conditions: Macaca fascicularis, po, 12 h, read-out: Inhibition
[5] = (§2) Apparent total oral clearance in Sprague-Dawley rat at 3 mg/kg, po; assay type: ADME, organism-based; parameters: dose 3 mg/kg, route oral; conditions: Sprague-Dawley, in vivo
Outline: (§3)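 Single oral dose of 3.0 mg/kg given to Sprague-Dawley rats, n = 6. Plasma concentration–time profiles gave apparent total plasma clearance (CL_z/F), half-life, AUC0–t and peak plasma concentration (Cmax).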

[6] = Cmax in Sprague-Dawley rat at 3 mg/kg, po; assay type: ADME, organism-based; parameters: dose 3 mg/kg, route oral; conditions: in vivo
Outline: as §3

[7] = (§4) AUC (0 to t) in Sprague-Dawley rat at 3 mg/kg, po; assay type: ADME, organism-based, Plasma; parameters: dose 3 mg/kg, route oral; conditions: Sprague-Dawley, plasma
Outline: as §3

[8] = Half life in Sprague-Dawley rat at 3 mg/kg, po; assay type: ADME, organism-based; parameters: dose 3 mg/kg, route oral; conditions: in vivo
Outline: as §3

Cynomolgus monkey [9] = experiment: animal or person; conditions: Macaca fascicularis, po, 9 h, read-out: Inhibition
Rattus norvegicus [10] = experiment: as §2; assay type: ADME, organism-based; parameters: dose 3 mg/kg, route oral; conditions: in vivo
Outline: as §3

Cynomolgus monkey [11] = experiment: animal or person; conditions: Macaca fascicularis, po, 5 h, read-out: Inhibition
Rattus norvegicus [12] = experiment: as §4; assay type: ADME, organism-based, Plasma; parameters: dose 3 mg/kg, route oral; conditions: in vivo
Outline: as §3

Sequence of Dipeptidyl peptidase 4 (P27487 whole entry): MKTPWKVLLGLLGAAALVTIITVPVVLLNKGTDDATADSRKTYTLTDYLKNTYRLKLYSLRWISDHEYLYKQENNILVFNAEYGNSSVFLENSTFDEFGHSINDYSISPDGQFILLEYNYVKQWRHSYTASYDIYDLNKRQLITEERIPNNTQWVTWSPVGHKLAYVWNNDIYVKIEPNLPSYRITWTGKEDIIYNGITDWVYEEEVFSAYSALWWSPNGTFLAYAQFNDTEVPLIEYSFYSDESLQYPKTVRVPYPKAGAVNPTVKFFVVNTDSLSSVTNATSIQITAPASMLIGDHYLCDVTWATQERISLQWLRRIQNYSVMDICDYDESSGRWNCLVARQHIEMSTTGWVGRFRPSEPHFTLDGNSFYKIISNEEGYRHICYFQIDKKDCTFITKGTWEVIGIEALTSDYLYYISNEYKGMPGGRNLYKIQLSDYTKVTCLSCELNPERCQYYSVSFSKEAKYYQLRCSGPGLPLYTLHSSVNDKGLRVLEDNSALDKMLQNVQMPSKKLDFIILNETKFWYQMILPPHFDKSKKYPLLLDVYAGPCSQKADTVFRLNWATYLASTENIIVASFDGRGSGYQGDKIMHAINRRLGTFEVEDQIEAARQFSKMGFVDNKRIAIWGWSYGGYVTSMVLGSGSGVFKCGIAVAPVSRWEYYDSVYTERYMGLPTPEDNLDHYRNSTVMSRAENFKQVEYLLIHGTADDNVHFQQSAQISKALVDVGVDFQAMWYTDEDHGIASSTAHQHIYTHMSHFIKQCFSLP

Molecule `N#C[C@@H]1CCCN1C(=O)CN[C@@H]1C[C@@H]2CN(C(=O)N3CCCCC3)C[C@@H]2C1` has a pIC50 (Dipeptidyl peptidase 4) of 7.16.
In the case of `N#C[C@@H]1CCCN1C(=O)CNC12CC3CC(CC(O)(C3)C1)C2`, the AUC (Mus musculus [1]) was 51.4%, the AUC (Mus musculus [2]) was 35.8% and the AUC (Mus musculus [3]) was 41.7%.
In the case of `CN(C)C(=O)N1C[C@@H]2C[C@@](C)(NCC(=O)N3CCC[C@H]3C#N)C[C@@H]2C1`, the inhibition in vivo at 20 mg/kg (Cynomolgus monkey [4]) was 51%, the CL/F [5] was 564 mL/min/kg and the Cmax [6] was 146 ng/mL. For the same molecule, the AUC(0-t) [7] was 120 ng·h/mL, the half-life [8] was 54 min and the inhibition in vivo at 20 mg/kg (Cynomolgus monkey [9]) was greater than 75%.
In the case of `CN(C)C(=O)N1C[C@@H]2C[C@](C)(NCC(=O)N3CCC[C@H]3C#N)C[C@@H]2C1`, the inhibition in vivo at 20 mg/kg (Cynomolgus monkey [4]) was 38%, the CL (Rattus norvegicus [10]) was 847.8 mL/min/kg and the inhibition in vivo at 20 mg/kg (Cynomolgus monkey [11]) was greater than 75%. For the same molecule, the Cmax [6] was 165 ng/mL, the AUC (Rattus norvegicus [12]) was 266.3 ng·h/mL and the half-life [8] was 195 min.
`CN(C)C(=O)N1C[C@H]2C[C@@H](NCC(=O)N3CCC[C@H]3C#N)C[C@H]2C1` gave an AUC (Mus musculus [1]) of 45%, an AUC (Mus musculus [2]) of 39.7% and an AUC (Mus musculus [3]) of 42%. It also gave a CL/F [5] of 190 mL/min/kg, an inhibition in vivo at 20 mg/kg (Cynomolgus monkey [11]) greater than 75% and a Cmax [6] of 39.4 ng/mL. It also gave an AUC(0-t) [7] of 68.7 ng·h/mL and a half-life [8] of 56.4 min.
Molecule `COC(=O)N1C[C@H]2C[C@@H](NCC(=O)N3CCC[C@H]3C#N)C[C@H]2C1` has a pIC50 (Dipeptidyl peptidase 4) of 7.62.
With `N#C[C@@H]1CCCN1C(=O)CN[C@@H]1C[C@@H]2CN(C(=O)N3CCCC3)C[C@@H]2C1` the pIC50 (Dipeptidyl peptidase 4) was 7.41.
`CC(C)NC(=O)N1C[C@H]2C[C@@H](NCC(=O)N3CCC[C@H]3C#N)C[C@H]2C1` gave a pIC50 (Dipeptidyl peptidase 4) of 6.92.
In the case of `N#C[C@@H]1CCCN1C(=O)CN[C@@H]1C[C@@H]2CN(C(=O)N3CCOCC3)C[C@@H]2C1`, the pIC50 (Dipeptidyl peptidase 4) was 7.30.
`N#C[C@@H]1CCCN1C(=O)CN[C@@H]1C[C@@H]2CN(C(=O)CO)C[C@@H]2C1` showed a pIC50 (Dipeptidyl peptidase 4) of 7.85.
